The results in this text go back to ChEMBL document CHEMBL1124493, “Synthesis and tumor uptake of 5-82Br- and 5-131I-labeled 5-halo-1-(2-fluoro-2-deoxy-beta-D-ribofuranosyl)uracils” (J Med Chem, 1989).

Structures are written as SMILES.

The test system of data set [1] is Mus musculus. The experiment in a line: Biodistribution of intravenously injected [82Br]-labeled compound in blood of BDF1 female mice bearing subcutaneous Lewis lung carcinoma after 4 hours. It counts as ADME, organism-based. The note with it: in vivo, iv. In outline: (§1)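 82Br-labeled nucleoside given intravenously to female BDF1 mice bearing subcutaneous Lewis lung carcinoma, at 47-130 μg carrying 20-60 kBq. Mice sacrificed at each time point. Wet-weighed tissues γ-counted. Values are percent injected dose per gram wet tissue, mean ± SD, n = 6.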

The subject of data set [2] is Mus musculus. The experiment in a line: Biodistribution of intravenously injected [82Br]-labeled compound in liver of BDF1 female mice bearing subcutaneous Lewis lung carcinoma after 4 hours. It counts as ADME, organism-based. To be noted: in vivo, iv. An outline of the steps: (§2)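 Female BDF1 mice with subcutaneous Lewis lung carcinoma given an iv injection of [82Br]-labelled nucleoside, 47-130 μg carrying 20-60 kBq 82Br. Tissues were excised, weighed wet and γ-counted. Values are percent injected dose per gram of wet tissue, mean ± standard deviation of six animals, with organ-to-tumour ratios derived.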

For data set [3], the system named is Mus musculus. The experiment in a line: Biodistribution of intravenously injected [82Br]-labeled compound in kidney of BDF1 female mice bearing subcutaneous Lewis lung carcinoma after 24 hours. It counts as ADME, organism-based. To be noted: in vivo, iv. An outline of the steps:
as §2

In data set [4] the test system is Mus musculus. The data set is described as follows: Biodistribution of intravenously injected [82Br]-labeled compound in tumor of BDF1 female mice bearing subcutaneous Lewis lung carcinoma after 0.25 hours. It counts as ADME, organism-based. The note with it: in vivo, iv.
For data set [5], the system named is Mus musculus. The data set is described as follows: Biodistribution of intravenously injected [82Br]-labeled compound in blood of BDF1 female mice bearing subcutaneous Lewis lung carcinoma after 1 hours. It counts as ADME, organism-based. To be noted: in vivo, iv. In outline:
as §1

Data set [6] deals with Mus musculus. The data set is described as follows: Biodistribution of intravenously injected [82Br]-labeled compound in liver of BDF1 female mice bearing subcutaneous Lewis lung carcinoma after 1 hours. It counts as ADME, organism-based. The note with it: in vivo, iv. An outline of the steps:
as §2

Data set [7] deals with Mus musculus. The data set is described as follows: Biodistribution of intravenously injected [82Br]-labeled compound in kidney of BDF1 female mice bearing subcutaneous Lewis lung carcinoma after 0.5 hours. The note with it: in vivo, iv. It counts as ADME, organism-based. An outline of the steps: as §2
Data set [8] concerns Mus musculus. The data set is described as follows: Biodistribution of intravenously injected [82Br]-labeled compound in liver of BDF1 female mice bearing subcutaneous Lewis lung carcinoma after 0.25 hours. It counts as ADME, organism-based. To be noted: in vivo, iv. An outline of the steps:
as §2

Data set [9] concerns Mus musculus. The data set is described as follows: Biodistribution of intravenously injected [82Br]-labeled compound in blood of BDF1 female mice bearing subcutaneous Lewis lung carcinoma after 0.50 hours. It counts as ADME, organism-based. The note with it: in vivo, iv, 0.5 h. An outline of the steps:
as §1

For data set [10], the system named is Mus musculus. The experiment in a line: Biodistribution of intravenously injected [82Br]-labeled compound in muscle of BDF1 female mice bearing subcutaneous Lewis lung carcinoma after 24 hours. To be noted: in vivo, iv. It counts as ADME, organism-based, Muscle tissue. An outline of the steps: as §2
The test system of data set [11] is Mus musculus. The data set is described as follows: Biodistribution of intravenously injected [82Br]-labeled compound in heart of BDF1 female mice bearing subcutaneous Lewis lung carcinoma after 0.25 hours. It counts as ADME, organism-based. To be noted: in vivo, iv. In outline:
as §2

In data set [12] the test system is Mus musculus. The data set is described as follows: Biodistribution of intravenously injected [82Br]-labeled compound in gut of BDF1 female mice bearing subcutaneous Lewis lung carcinoma after 2 hours. It counts as ADME, organism-based. To be noted: in vivo, iv. In outline:
as §2

The subject of data set [13] is Mus musculus. The data set is described as follows: Biodistribution of intravenously injected [82Br]-labeled compound in lung of BDF1 female mice bearing subcutaneous Lewis lung carcinoma after 24 hours. It counts as ADME, organism-based. To be noted: in vivo, iv. An outline of the steps: as §2
The test system of data set [14] is Mus musculus. The experiment in a line: Biodistribution of intravenously injected [82Br]-labeled compound in heart of BDF1 female mice bearing subcutaneous Lewis lung carcinoma after 0.50 hours. To be noted: in vivo, iv, 0.5 h. It counts as ADME, organism-based. In outline: as §2
For data set [15], the system named is Mus musculus. The experiment in a line: Biodistribution of intravenously injected [82Br]-labeled compound in gut of BDF1 female mice bearing subcutaneous Lewis lung carcinoma after 0.50 hours. It counts as ADME, organism-based. To be noted: in vivo, iv, 0.5 h. In outline:
as §1

The subject of data set [16] is Mus musculus. The data set is described as follows: Biodistribution of intravenously injected [82Br]-labeled compound in bone of BDF1 female mice bearing subcutaneous Lewis lung carcinoma after 24 hours. It counts as ADME, organism-based, Bone element. The note with it: in vivo, iv. In outline: as §1
In data set [17] the test system is Mus musculus. The data set is described as follows: Biodistribution of intravenously injected [82Br]-labeled compound in spleen of BDF1 female mice bearing subcutaneous Lewis lung carcinoma after 0.50 hours. It counts as ADME, organism-based. The note with it: in vivo, iv, 0.5 h. An outline of the steps: as §2
Data set [18] relates to Mus musculus. The experiment in a line: Biodistribution of intravenously injected [82Br]-labeled compound in liver of BDF1 female mice bearing subcutaneous Lewis lung carcinoma after 24 hours. It counts as ADME, organism-based. The note with it: in vivo, iv. In outline:
as §2

Data set [19] relates to Mus musculus. The experiment in a line: Biodistribution of intravenously injected [82Br]-labeled compound in lung of BDF1 female mice bearing subcutaneous Lewis lung carcinoma after 4 hours. It counts as ADME, organism-based. To be noted: in vivo, iv. In outline: as §2
Data set [20] deals with Mus musculus. The data set is described as follows: Biodistribution of intravenously injected [82Br]-labeled compound in muscle of BDF1 female mice bearing subcutaneous Lewis lung carcinoma after 1 hours. It counts as ADME, organism-based, Muscle tissue. To be noted: in vivo, iv. In outline:
as §2

The species entered for data set [21] is Mus musculus. The data set is described as follows: Urinary [131I]5-iodouracil observed in BDF1 female mice bearing lewis lung tumor after 2-3 h of injected [131I]-compound. The note with it: Urine. It counts as functional, tissue-based.
Data set [22] relates to Mus musculus. The experiment in a line: Biodistribution of intravenously injected [131I]-labeled compound in gut of BDF1 female mice bearing subcutaneous Lewis lung carcinoma after 24 hours. It counts as ADME, organism-based. To be noted: in vivo, iv. An outline of the steps: (§3)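 Female BDF1 mice bearing subcutaneous Lewis lung carcinoma received a single intravenous dose of 0.5-1.8 μg of the 131I-labeled nucleoside (55-110 kBq). They were sacrificed at set times, and tissues were weighed wet and γ-counted. Activity is expressed as percent of injected dose per gram of wet tissue, given as mean ± standard deviation for six animals.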

Data set [23] deals with Mus musculus. The data set is described as follows: Biodistribution of intravenously injected [131I]-labeled compound in stomach of BDF1 female mice bearing subcutaneous Lewis lung carcinoma after 2 hours. It counts as ADME, organism-based. To be noted: in vivo, iv. An outline of the steps:
(§4)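 Female BDF1 mice with subcutaneous Lewis lung carcinoma given i.v. 0.5-1.8 μg of 131I-labeled nucleoside (55-110 kBq). Killed at set times. Tissues weighed wet and γ-counted. Radioactivity expressed as percent injected dose per gram wet tissue, mean ± SD of six animals.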

Data set [24] relates to Mus musculus. The experiment in a line: Biodistribution of intravenously injected [131I]-labeled compound in gut of BDF1 female mice bearing subcutaneous Lewis lung carcinoma after 4 hours. It counts as ADME, organism-based. To be noted: in vivo, iv. In outline:
as §3

The test system of data set [25] is Mus musculus. The data set is described as follows: Biodistribution of intravenously injected [131I]-labeled compound in bone of BDF1 female mice bearing subcutaneous Lewis lung carcinoma after 4 hours. It counts as ADME, organism-based, Bone element. To be noted: in vivo, iv. In outline: as §3
Data set [26] deals with Mus musculus. The data set is described as follows: Biodistribution of intravenously injected [131I]-labeled compound in stomach of BDF1 female mice bearing subcutaneous Lewis lung carcinoma after 1 hours. It counts as ADME, organism-based. To be noted: in vivo, iv. In outline:
as §4

For data set [27], the system named is Mus musculus. The experiment in a line: Biodistribution of intravenously injected [131I]-labeled compound in gut of BDF1 female mice bearing subcutaneous Lewis lung carcinoma after 0.25 hours. It counts as ADME, organism-based. The note with it: in vivo, iv. In outline: as §3
Data set [28] concerns Mus musculus. The data set is described as follows: Biodistribution of intravenously injected [131I]-labeled compound in gut of BDF1 female mice bearing subcutaneous Lewis lung carcinoma after 2 hours. The note with it: in vivo, iv. It counts as ADME, organism-based. In outline:
as §3

Data set [29] relates to Mus musculus. The experiment in a line: Biodistribution of intravenously injected [131I]-labeled compound in gut of BDF1 female mice bearing subcutaneous Lewis lung carcinoma after 8 hours. It counts as ADME, organism-based. The note with it: in vivo, iv. An outline of the steps: as §3
The species named for data set [30] is Mus musculus. The data set is described as follows: Urinary iodide observed in BDF1 female mice bearing lewis lung tumor after 24 hr of injected [131I]-compound. It counts as functional, tissue-based. To be noted: Urine.
The test system of data set [31] is Mus musculus. The data set is described as follows: Biodistribution of intravenously injected [131I]-labeled compound in muscle of BDF1 female mice bearing subcutaneous Lewis lung carcinoma after 1 hours. It counts as ADME, organism-based, Muscle tissue. The note with it: in vivo, iv. In outline:
as §4

Data set [32] is filed under the species Mus musculus. The experiment in a line: Urinary [131I]- compound observed in BDF1 female mice bearing lewis lung tumor after 0-0.5 h of injected [131I]-compound. It counts as functional, tissue-based. To be noted: Urine.
The subject of data set [33] is Mus musculus. The experiment in a line: Biodistribution of intravenously injected [131I]-labeled compound in muscle of BDF1 female mice bearing subcutaneous Lewis lung carcinoma after 2 hours. It counts as ADME, organism-based, Muscle tissue. To be noted: in vivo, iv. An outline of the steps: as §4
Data set [34] deals with Mus musculus. The data set is described as follows: Biodistribution of intravenously injected [131I]-labeled compound in heart of BDF1 female mice bearing subcutaneous Lewis lung carcinoma after 8 hours. It counts as ADME, organism-based. The note with it: in vivo, iv. An outline of the steps: as §3
Data set [35] concerns Mus musculus. The experiment in a line: Biodistribution of intravenously injected [131I]-labeled compound in tumor of BDF1 female mice bearing subcutaneous Lewis lung carcinoma after 8 hours. It counts as ADME, organism-based. The note with it: in vivo, iv. In outline: as §4
In data set [36] the test system is Mus musculus. The experiment in a line: Biodistribution of intravenously injected [131I]-labeled compound in blood of BDF1 female mice bearing subcutaneous Lewis lung carcinoma after 1 hours. It counts as ADME, organism-based. To be noted: in vivo, iv. In outline: as §3
The test system of data set [37] is Mus musculus. The experiment in a line: Biodistribution of intravenously injected [131I]-labeled compound in tumor of BDF1 female mice bearing subcutaneous Lewis lung carcinoma after 24 hours. It counts as ADME, organism-based. To be noted: in vivo, iv. In outline: as §4
Data set [38] has as its system Mus musculus. The data set is described as follows: Biodistribution of intravenously injected [131I]-labeled compound in skin of BDF1 female mice bearing subcutaneous Lewis lung carcinoma after 1 hours. It counts as ADME, organism-based, Zone of skin. To be noted: in vivo, iv. An outline of the steps:
as §4

`O=c1[nH]c(=O)n([C@H]2O[C@@H](CO)[C@H](O)[C@H]2F)cc1Br`: the Injected dose/g in data set [1] came to 0.6%; in data set [2], 0.23%; in data set [3], 0.36%; in data set [4] it was 1.39%; in data set [5], 0.78%; in [6], 0.34%. The Injected dose/g in data set [7] is on record as 2.68%; in data set [8] it was 1.45%; in data set [9], 1.36%; in [10] it was 0.09%; in data set [11], 1.61%; in data set [12] it was 0.41%. The Injected dose/g in data set [13] is 0.35%; in data set [14], 0.76%; in data set [15], 0.72%; in data set [16] it was 0.14%; in [17] it was 0.59%; in [18] it was 0.18%. Further, the Injected dose/g is on record as 0.38% in data set [19] and 0.21% in data set [20].
In the case of `O=c1[nH]c(=O)n([C@@H]2O[C@H](CO)[C@@H](O)[C@H]2F)cc1I`, the Radioactive constituents in data set [21] worked out at 0%; in [30], 62.6%; in data set [32], 90.8%. The Injected dose/g turned out to be 0.07% in data set [22]; 4% in data set [23]; 2.1% in [24]; 1.3% in data set [25]; 4.5% in data set [26]; 3.1% in data set [27]. In addition, the Injected dose/g turned out to be 1.9% in [28]; 1.3% in [29]; 2.3% in [31]; 1.3% in data set [33]; 1.6% in data set [34]; 1.9% in data set [35]. Besides, the values for the Injected dose/g in data set [36], in data set [37] and in data set [38] were 13.3%, 0.08% and 5%, respectively.
